Experimental data from different studies.

SMILES	system	setting	half-life [h]
CC(=Nc1ccc(N=Cc2cnccn2)cc1)N(C)C	male Sprague-Dawley rat, plasma	oral, 200 mg/kg	7.79
Nc1ccc(/C=C/C(=O)NCc2cc3cc(-c4ccc(C(=O)N5CCC(F)(F)CC5)cc4)cc(-c4ccc(F)cc4)c3o2)cn1	rat, plasma	oral, 3 mg/kg	4.59
COc1ccc2cc3n(c(=O)c2c1OC)CCc1cc2c(cc1-3)OCO2	male Sprague-Dawley rat, blood	oral, 50 mg/kg	1.57
O=C1CC[C@H](N2Cc3cc(N4CCN(CC5CCN(c6ccc([C@@H]7c8ccc(O)cc8CC[C@@H]7c7ccccc7)cc6)CC5)CC4)ccc3C2=O)C(=O)N1	female Sprague-Dawley rat, plasma	oral, 20 mg/kg, fed	6.38
O=C(C=Cc1ccccc1)Nc1cc(-c2ccnc(N3CCC(O)CC3)c2)ccn1	female Sprague-Dawley rat, plasma	oral, 50 mg/kg	0.48
CC1(CN)CCN(c2cnc3c(Sc4ccncc4Cl)n[nH]c3n2)CC1	male Sprague-Dawley rat, plasma	intravenous, 2 mg/kg	0.935
N#C[C@@]12C[C@@H]1[C@@H](n1cnc3c(N[C@@H](C4CCC4)C4CC4)nc(I)nc31)[C@H](O)[C@@H]2O	male Wistar rat, plasma	oral, 3 mg/kg	4.3
O=c1cc(-c2ccc(O)c(O)c2)oc2cc(O)cc(O)c12	male Sprague-Dawley rat, plasma	oral, 30 mg/kg	2.2
C/C(=N\c1ccc(O)cc1)c1cc2ccccc2n1C	male Sprague-Dawley rat, plasma	intravenous, 5 mg/kg, single dose	~4.5
